Active and inactive are the calls of the source.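 How the source made its calls: active means at least 50% inhibition of the target enzyme pPAFAH in mouse brain after oral dosing, with fewer than two other serine hydrolases also hit; inactive means weaker pPAFAH inhibition or two or more other hydrolases hit.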

By inhibition is commonly meant the share of the control response that was lost under treatment.

What all share (test): in vivo serine hydrolase selectivity, brain membranes – fluorescence, gel-based ABPP, mouse, in vivo study, late-stage follow-up (AID 588823)
In test [1] the test system is Anti-targets. The note with it: mouse brain membrane proteome, oral dosing, FP-Rh probe. The method in brief: (§1)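 Test system: Brain membrane proteome from orally dosed wild-type mice | Amount: 1 mg/mL membrane protein | Times: Brain harvest 4 h post-dose, probe labelling 30 min, 37 °C | Read-out basis: Percent inhibition from band integrated optical density versus vehicle, background-corrected | Compound dosing: 50 mg/kg orally in PEG300 | Signal: SDS-PAGE in-gel fluorescence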

Test [2] concerns CES1. To be noted: mouse brain membrane proteome, oral dosing, stronger effect = higher value, dose or concentration not given here. Put shortly:
as §1

The subject of test [3] is pPAFAH. To be noted: mouse brain membrane proteome, oral dosing, stronger effect = higher value, dose or concentration not given here. Put shortly:
as §1

As to `Cc1cc(N2CCN(C(=O)Oc3ccc(-c4ccccc4)cn3)CC2)c2ccccc2n1`, in test [1], the result was inactive. The compound also gave an anti-target count in test [1] (number of FP-Rh anti-targets, stronger effect = lower value) of 0. The inhibition in test [2] was 90%; in test [3] it was 95.5%.

These data come from PubChem BioAssay AID588823 (The Scripps Research Institute Molecular Screening Center, 2011).
